Experimental data from ChEMBL document CHEMBL1240531, “Effects of conformational restriction of 2-amino-3-benzoylthiophenes on A(1) adenosine receptor modulation” (J Med Chem, 2010).

Columns and labels:
[1] = molecular target: T1, Adenosine receptor A1 (Homo sapiens) (UniProt P30542); test: Allosteric enhancement of human adenosine A1 receptor expressed in CHO FlpIn cells assessed as potentiation of N(6)-(R-phenylisopropyl)adenosine-induced ERK1/2 phosphorylation at 10 uM relative to N(6)-(R-phenylisopropyl)adenosine; type: cell-based
T1 sequence (whole entry): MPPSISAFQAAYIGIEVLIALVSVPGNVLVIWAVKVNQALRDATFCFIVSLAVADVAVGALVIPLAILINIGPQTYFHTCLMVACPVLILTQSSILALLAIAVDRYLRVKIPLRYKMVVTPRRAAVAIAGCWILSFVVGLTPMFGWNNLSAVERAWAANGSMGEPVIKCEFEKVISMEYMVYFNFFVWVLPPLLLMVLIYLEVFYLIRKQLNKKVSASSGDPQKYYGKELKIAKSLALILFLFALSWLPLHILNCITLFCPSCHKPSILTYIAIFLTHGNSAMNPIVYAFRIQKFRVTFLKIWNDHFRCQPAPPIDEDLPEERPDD

[2] = molecular target: T1, Adenosine receptor A1 (Homo sapiens); test: Allosteric enhancement of human adenosine A1 receptor expressed in CHO FlpIn cells assessed as increase of ERK1/2 phosphorylation at 3 to 10 uM relative to N(6)-(R-phenylisopropyl)adenosine; type: cell-based
[3] = molecular target: T1, Adenosine receptor A1 (Homo sapiens); test: Allosteric enhancement of human adenosine A1 receptor expressed in CHO FlpIn cells assessed as potentiation of N(6)-(R-phenylisopropyl)adenosine-induced ERK1/2 phosphorylation at 3 uM relative to N(6)-(R-phenylisopropyl)adenosine; type: cell-based
[4] = molecular target: T2, Adenosine receptor A1 (Rattus norvegicus) (UniProt P25099); test: Allosteric enhancement of human adenosine A1 receptor in rat brain membranes assessed as increase of [3H]N6-cyclohexyladenosine binding at 100 uM relative to control; type: cell membranes
T2 sequence (whole entry): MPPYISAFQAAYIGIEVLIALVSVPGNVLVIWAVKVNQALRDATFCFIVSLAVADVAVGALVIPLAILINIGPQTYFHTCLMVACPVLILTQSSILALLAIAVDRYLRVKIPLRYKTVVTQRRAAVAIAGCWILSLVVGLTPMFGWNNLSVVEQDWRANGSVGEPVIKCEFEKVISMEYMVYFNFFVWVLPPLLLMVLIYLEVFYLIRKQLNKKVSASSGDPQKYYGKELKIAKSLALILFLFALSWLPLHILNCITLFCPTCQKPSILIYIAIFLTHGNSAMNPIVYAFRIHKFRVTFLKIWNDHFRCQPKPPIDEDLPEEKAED

[5] = molecular target: T3, Adenosine receptor A1 (Homo sapiens, UniProt P30542); test: Antagonist activity at human adenosine A1 receptor expressed in CHO FlpIn cells assessed as inhibition of N(6)-(R-phenylisopropyl)adenosine-induced ERK1/2 phosphorylation; type: functional, cell-based; settings: read-out: pA2 (converted)
T3 sequence (P30542 whole entry): T1 sequence (whole entry)
Procedure, shortened: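 Human A1AR FlpIn-CHO cells were pretreated with 1 U/mL adenosine deaminase for 30 min, then with test ligand over a concentration range for 30 min at 37 °C. R-PIA was then added for 5 min stimulation. Lysates were assayed for phospho-ERK1/2 by AlphaScreen SureFire. Response was expressed as percent of the 6 min 3% FBS response. Three experiments in triplicate, mean ± SEM. Curves were fitted globally to a competitive or allosteric model.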

Row | SMILES | Activity [1] [%] | Activity [2] [%] | Activity [3] [%] | Activity [4] [%] | Kb [5] [µM]
1 | Nc1scc2c1C(=O)c1ccccc1-2 | 27 | 5 | 45 | – | –
2 | Nc1sc(-c2ccncc2)c2c1C(=O)c1ccccc1-2 | 17 | 5 | 28 | – | –
3 | Nc1sc2c(c1C(=O)c1ccc(Cl)cc1)-c1cccc(C(F)(F)F)c1C2 | 73 | 5 | 65 | – | –
4 | COc1ccc(-c2sc(N)c3c2-c2ccccc2C3=O)cc1 | 18 | 5 | 37 | – | –
5 | Nc1ccccc1C(=O)c1ccccc1 | – | – | – | 34 | –
6 | Nc1scc2c1C(=O)c1ccc(Cl)cc1-2 | 29 | 20 | 56 | – | –
7 | Nc1sc2c(c1C(=O)c1ccccc1)-c1cccc(C(F)(F)F)c1C2 | 49 | 5 | 56 | – | –
8 | Nc1sc(-c2ccccc2)cc1C(=O)c1ccccc1 | 1 | 5 | 12 | – | 0.209
9 | Nc1sc(-c2cncnc2)c2c1C(=O)c1ccccc1-2 | 7 | 5 | 19 | – | 0.646
10 | Nc1sccc1C(=O)c1ccccc1 | 30 | 5 | 48 | 59 | –
11 | Nc1sc(-c2ccc(C(=O)O)cc2)cc1C(=O)c1ccccc1 | 27 | 5 | 51 | – | –
12 | Nc1sccc1C(=O)c1ccc(Cl)cc1 | 40 | 5 | 50 | – | –
13 | Nc1sc2c(c1C(=O)c1ccc(Cl)cc1)-c1ccccc1C2 | 84 | 20 | 81 | – | –
14 | CN(C)c1ccc(-c2cc(C(=O)c3ccccc3)c(N)s2)cc1 | 29 | 5 | 50 | – | –
15 | Nc1sc2c(c1C(=O)c1ccc(Cl)cc1)-c1cc(C(F)(F)F)ccc1C2 | 73 | 5 | 62 | – | –
16 | Nc1sc(-c2ccc(C(=O)O)cc2)c2c1C(=O)c1ccccc1-2 | 7 | 5 | 19 | – | –

Row | SMILES | Activity [1] [%] | Activity [2] [%] | Activity [3] [%] | Activity [4] [%] | Kb [5] [µM]
17 | Nc1sc(-c2ccc(C(=O)O)cc2)cc1C(=O)c1ccc(Cl)cc1 | 29 | 5 | 27 | – | –
18 | Nc1cccc2c1C(=O)c1ccccc1-2 | – | – | – | 122 | –
19 | Nc1sc2c(c1C(=O)c1ccccc1)-c1cc(C(F)(F)F)ccc1C2 | 38 | 5 | 52 | – | –
20 | CN(C)c1ccc(-c2sc(N)c3c2-c2ccccc2C3=O)cc1 | 32 | 5 | 48 | – | –
21 | Nc1sc2c(c1C(=O)c1ccccc1)-c1ccccc1C2 | 9 | 5 | 23 | – | –
22 | COc1ccc(-c2cc(C(=O)c3ccc(Cl)cc3)c(N)s2)cc1 | 29 | 5 | 51 | – | –
23 | Nc1sc(-c2cncnc2)cc1C(=O)c1ccc(Cl)cc1 | 4 | 5 | 7 | – | 0.145
24 | COc1ccc(-c2cc(C(=O)c3ccccc3)c(N)s2)cc1 | 14 | 5 | 31 | – | –
25 | Nc1scc2c1C(=O)c1c(Cl)cccc1-2 | 38 | 5 | 45 | – | –
26 | Nc1sc(-c2ccccc2)cc1C(=O)c1ccc(Cl)cc1 | 16 | 5 | 46 | – | –
27 | Nc1sc(-c2ccccc2)c2c1C(=O)c1ccccc1-2 | 3 | 5 | 19 | – | –
28 | Nc1sc(-c2ccncc2)cc1C(=O)c1ccccc1 | 17 | 5 | 23 | – | –
29 | Nc1sc(-c2ccncc2)cc1C(=O)c1ccc(Cl)cc1 | 17 | 5 | 44 | – | –
30 | Nc1sc(-c2cncnc2)cc1C(=O)c1ccccc1 | 2 | 5 | 18 | – | –
31 | CN(C)c1ccc(-c2cc(C(=O)c3ccc(Cl)cc3)c(N)s2)cc1 | 41 | 5 | 56 | – | –
